Measured values of several laboratories.
Lines come from different studies, so protocols differ.
Read-out: cell growth or viability

SMILES	cell line	method	concentration	time	measurement	result
NNc1nc2c(Cl)cc(Cl)cc2c(=O)n1-c1ccc(F)cc1	SW480	MTT	–	48 h	IC50	52000 nM
Cc1nc(NC(=O)N2CCC[C@H]2C(N)=O)sc1-c1ccnc(C(C)(C)C(F)(F)F)c1	HGC-27	ATP luminescence	–	5 days	EC50	20100 nM
Cc1n[nH]c2ccc3nc(-c4ccc(C(=O)NCCN(C)C)cc4F)c4c(c3c12)CCCCC4	Kasumi 1	–	–	72 h	GI50	397 nM
CCN(CC)c1ccc(C=NNC(=O)CSc2nc3ccccc3c(=O)n2Cc2ccc(S(N)(=O)=O)cc2)c(O)c1	NCI/ADR-RES	SRB	–	–	GI50	> 100000 nM
COc1cccc2c1C(=O)c1c(O)c3c(c(O)c1C2=O)C[C@@](O)(C(=O)CO)C[C@@H]3O[C@H]1C[C@H](N)[C@H](O)[C@H](C)O1	SW480	MTT	–	72 h	IC50	90 nM
Cc1nc(Nc2ncc(C(=O)Nc3c(C)cccc3Cl)s2)cc(N2CC[C@H](O)C2)n1	Toledo	ATP luminescence	10 µM	72 h	inhibition	50%
Cc1n[nH]c2ccc3nc(-c4ccc(C(=O)NCCN(C)C)cc4)c4c(c3c12)CCCC4	Kasumi 1	–	–	72 h	GI50	148 nM
C=C1CC[C@@H]2[C@](C)(CO)[C@H](O)CC[C@@]2(C)[C@@H]1C/C=C1/C(=O)OC[C@H]1O	SW480	MTT	–	72 h	IC50	4170 nM
C[C@H](Nc1ccc2c(c1)OCCn1cc(N3C(=O)OC[C@H]3C(F)F)nc1-2)C(N)=O	HGC-27	ATP luminescence	–	5 days	EC50	120 nM
